From ChEMBL document CHEMBL4138196, “Discovery and structure-activity relationship of novel 4-hydroxy-thiazolidine-2-thione derivatives as tumor cell specific pyruvate kinase M2 activators” (Eur J Med Chem, 2018)
pIC50: −log10 of the molar value.

What was measured:
Pyruvate kinase PKM = Pyruvate kinase PKM (Homo sapiens, UniProt P14618); assay: Activation of N-terminal His -tagged human PKM2 expressed in Escherichia coli BL21 using PEP as substrate measured at 30 secs intervals for between 3 and 6 mins by fluorescent pyruvate kinase-lactate dehydrogenase coupled assay
Chain of Pyruvate kinase PKM (P14618 whole entry): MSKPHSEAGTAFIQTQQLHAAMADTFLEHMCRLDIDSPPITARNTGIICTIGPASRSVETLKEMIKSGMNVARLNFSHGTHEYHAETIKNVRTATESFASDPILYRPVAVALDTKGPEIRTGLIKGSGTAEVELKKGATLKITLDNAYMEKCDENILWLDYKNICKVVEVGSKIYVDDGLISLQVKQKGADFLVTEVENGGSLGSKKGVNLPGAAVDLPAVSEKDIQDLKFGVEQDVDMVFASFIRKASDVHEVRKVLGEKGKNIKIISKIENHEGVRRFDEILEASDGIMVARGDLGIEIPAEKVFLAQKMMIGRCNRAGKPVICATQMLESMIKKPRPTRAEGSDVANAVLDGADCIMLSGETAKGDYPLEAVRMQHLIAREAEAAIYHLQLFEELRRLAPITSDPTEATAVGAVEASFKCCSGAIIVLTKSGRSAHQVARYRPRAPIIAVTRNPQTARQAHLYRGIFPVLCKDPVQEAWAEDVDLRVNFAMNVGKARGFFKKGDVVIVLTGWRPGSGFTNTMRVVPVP

NCI-H1299 = assay: Antiproliferative activity against human H1299 cells after 48 hrs by MTS assay; assay type: functional, cell-based; conditions: NCI-H1299, 48 h
Procedure, shortened: (§1)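 Cells grown in RPMI 1640 with 9% FBS at 37°C, 5% CO2. 3000-10000 cells/well were left to attach 12 h, then given compound at five concentrations, or DMSO as vehicle control, for 48 h. MTS was added for 3 h at 37°C and absorbance read at 490 nm. IC50 (50% growth inhibition) was taken from triplicate dose-response curves.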

HCT-116 [1] = assay: Antiproliferative activity against human HCT116 cells after 48 hrs by MTS assay; assay type: functional, cell-based; conditions: HCT-116, 48 h; procedure, shortened: as §1
HeLa = assay: Antiproliferative activity against human HeLa cells after 48 hrs by MTS assay; assay type: functional, cell-based; procedure, shortened: as §1
PC-3 = assay: Antiproliferative activity against human PC3 cells after 48 hrs by MTS assay; assay type: functional, cell-based; conditions: PC-3, 48 h; procedure, shortened: as §1
[2] = Antiproliferative activity against HELF after 48 hrs by MTS assay; set-up: species or system Homo sapiens; procedure, shortened: as §1
HCT-116 [3] = assay: Cell cycle arrest in human HCT116 cells assessed as accumulation at G1 phase at 1.25 uM after 8 to 12 hrs by propidium iodide staining-based flow cytometric method (reference value: 40%); assay type: functional
Procedure, shortened: (§2)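 HCT116 cells were exposed to DMSO or compound at 1.25, 2.5 or 5 μM; exposure is given as 8 h in the text and 12 h in the methods. Cells were harvested, washed twice in PBS and fixed in ice-cold ethanol at -4°C overnight. They were stained with propidium iodide (50 μg/mL) containing 0.1% RNase for 15 min in the dark at room temperature. Phase distribution was read by flow cytometry.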

HCT-116 [4] = assay: Cell cycle arrest in human HCT116 cells assessed as accumulation at S phase at 1.25 uM after 8 to 12 hrs by propidium iodide staining-based flow cytometric method (reference value: 43.38%); assay type: functional; procedure, shortened: as §2
HCT-116 [5] = assay: Cell cycle arrest in human HCT116 cells assessed as accumulation at G2/M phase at 1.25 uM after 8 to 12 hrs by propidium iodide staining-based flow cytometric method (reference value: 21.28%); assay type: functional; procedure, shortened: as §2
HCT-116 [6] = assay: Cell cycle arrest in human HCT116 cells assessed as accumulation at G1 phase at 2.5 uM after 8 to 12 hrs by propidium iodide staining-based flow cytometric method (reference value: 40%); assay type: functional; procedure, shortened: as §2
HCT-116 [7] = assay: Cell cycle arrest in human HCT116 cells assessed as accumulation at S phase at 2.5 uM after 8 to 12 hrs by propidium iodide staining-based flow cytometric method (reference value: 43.38%); assay type: functional; procedure, shortened: as §2
HCT-116 [8] = assay: Cell cycle arrest in human HCT116 cells assessed as accumulation at G2/M phase at 2.5 uM after 8 to 12 hrs by propidium iodide staining-based flow cytometric method (reference value: 21.28%); assay type: functional; procedure, shortened: as §2
HCT-116 [9] = assay: Cell cycle arrest in human HCT116 cells assessed as accumulation at G1 phase at 5 uM after 8 to 12 hrs by propidium iodide staining-based flow cytometric method (reference value: 40%); assay type: functional; procedure, shortened: as §2
HCT-116 [10] = assay: Cell cycle arrest in human HCT116 cells assessed as accumulation at S phase at 5 uM after 8 to 12 hrs by propidium iodide staining-based flow cytometric method (reference value: 43.38%); assay type: functional; procedure, shortened: as §2
HCT-116 [11] = assay: Cell cycle arrest in human HCT116 cells assessed as accumulation at G2/M phase at 5 uM after 8 to 12 hrs by propidium iodide staining-based flow cytometric method (reference value: 21.28%); assay type: functional; procedure, shortened: as §2
HCT-116 [12] = assay: Cell cycle arrest in human HCT116 cells assessed as accumulation at G2/M phase after 8 to 12 hrs by propidium iodide staining-based flow cytometric method; assay type: functional; procedure, shortened: as §2

AC50 (Pyruvate kinase PKM): 3140 nM
pIC50 (NCI-H1299): 6.16
pIC50 (HCT-116 [1]): 6.09
pIC50 (HeLa): 6.34
pIC50 (PC-3): 6.18
Structure (SMILES): O=S(=O)(Nc1ccc(C2(O)CSC(=S)N2Cc2cccnc2)cc1)c1ccc2c(c1)OCCO2 (stereo unspecified)
pIC50 [2]: 4.93
Activity (HCT-116 [3]): 20.37%
Activity (HCT-116 [4]): 30.52%
Activity (HCT-116 [5]): 48.86%
Activity (HCT-116 [6]): 17.35%
Activity (HCT-116 [7]): 23.99%
Activity (HCT-116 [8]): 56.76%
Activity (HCT-116 [9]): 11.58%
Activity (HCT-116 [10]): 27.65%
Activity (HCT-116 [11]): 63.21%
Activity (HCT-116 [12]): Dose-dependent effect
